# Tests used:
# Plasmodium falciparum [1] = test: Antimalarial activity against Plasmodium falciparum K1 assessed as [3H]hypoxanthine incorporation by scintillation counting; format: functional, organism-based
# [2] = Cytotoxicity against human MCF7 cells after 48 hrs by MTT assay; format: cell-based
# [3] = Cytotoxicity against human KB cells after 72 hrs by alamar blue assay; format: cell-based
# Summary of the method: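 KB cells were seeded at 4×10^4 cells/mL in RPMI 1640 with 10% heat-inactivated FCS and left 24 h at 37 °C, 5% CO2. A dilution series was added in triplicate for 72 h, then AlamarBlue for 2–4 h. Fluorescence was read at ex 530/em 585 nm, with podophyllotoxin as positive control and values from curve fitting.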
# Plasmodium falciparum [4] = test: Antimalarial activity against drug-sensitive Plasmodium falciparum 3D7 assessed as [3H]hypoxanthine incorporation by scintillation counting; format: functional, organism-based
# Plasmodium falciparum [5] = test: Resistance index, ratio of IC50 for chloroquine-resistant Plasmodium falciparum K1 to IC50 for drug-sensitive Plasmodium falciparum 3D7; format: functional
# [6] = Selectivity index, ratio of CC50 for human KB cells to IC50 for drug-sensitive Plasmodium falciparum 3D7; format: functional
# Summary of the method: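 The 3D7 value came from [3H]hypoxanthine incorporation: synchronized culture at 0.5% parasitaemia, 2.5% hematocrit, Albumax-supplemented medium, 2-fold dilutions from 100 to 0.05 μM in triplicate, label added at 24 h and harvested at 48 h.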
# Plasmodium falciparum [7] = test: Resistance index, ratio of IC50 for chloroquine-resistant Plasmodium falciparum FcB1 to IC50 for drug-sensitive Plasmodium falciparum 3D7; format: functional
# Plasmodium falciparum [8] = test: Antimalarial activity against chloroquine-resistant Plasmodium falciparum FcB1 assessed as [3H]hypoxanthine incorporation after 48 hrs by beta-counter; format: functional, organism-based; settings: FcB1/Columbia
# Summary of the method: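 Primary assay (Toulouse) on FcB1 cultured in RPMI with 25 mM HEPES and 10% human serum, O RBCs. Serial dilutions in triplicate, 2% parasitaemia, 2% haematocrit, 48 h at 37 °C, 5% CO2. [3H]-hypoxanthine added at 24 h, freeze-thaw harvest, β-counting. IC50 by linear regression on the linear segment of the semilog inhibition curve. Three independent repeats.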
# [9] = Selectivity index, ratio of CC50 for human MCF7 cells to IC50 for chloroquine-resistant Plasmodium falciparum FcB1; format: functional
# Summary of the method: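 XTT 0.5 mg/mL added for 180 min, formazan read at 450 nm, value taken from dose–response curves, two experiments in triplicate. This CC50 is divided by the FcB1 IC50 to give the index.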
# [10] = Metabolic stability in CD1 mouse liver microsomes assessed as half life; format: ADME, Microsome
# Plasmodium berghei [11] = test: Antimalarial activity against Plasmodium berghei ANKA infected Swiss mice (Mus musculus) assessed as reduction in parasitemia at 30 mg/kg, perorally after 3 days measured on day 4; format: functional; design: scale not given: the % may be the effect or the level left; settings: route oral
# Summary of the method: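 Male Swiss outbred CD-1 mice (20 g) were infected iv with 2×10^6 P. berghei ANKA-infected red cells and put in groups of five per dose. Dosing was by oral gavage in suspending vehicle (0.5% Na carboxymethylcellulose, 0.5% benzyl alcohol, 0.4% Tween 80, 0.9% NaCl), starting 3 h postinfection, then once daily on days 1–3. Day-4 Giemsa films; % inhibition against untreated mean parasitaemia.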
# Plasmodium berghei [12] = test: Antimalarial activity against Plasmodium berghei ANKA infected Swiss mice (Mus musculus) assessed as reduction in parasitemia at 30 mg/kg, intraperitoneally after 3 days measured on day 4; format: functional; design: scale not given: the % may be the effect or the level left; settings: route intraperitoneal
# Summary of the method: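 P. berghei ANKA in male Swiss outbred CD-1 mice (20 g), kept specific pathogen-free. Infection was iv with 2×10^6 infected red cells on day 0, then mice were randomized into groups of five per dose. Compound was given ip in 0.05% Tween 80. Parasitaemia was read from Giemsa-stained blood films on day 4 and expressed as % inhibition from group arithmetic mean parasitaemia versus the untreated group.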
# [13] = Inhibition of beta-hematin formation assessed as biocrystallization by UV-visible assay; format: functional
# Mus musculus = test: Toxicity in Swiss mouse at 140 mg/kg, ip; format: organism-based; design: dose 140 mg/kg, route intraperitoneal; settings: in vivo
# Plasmodium berghei [14] = test: Antimalarial activity against Plasmodium berghei NK65 infected Swiss mice (Mus musculus) assessed as reduction in parasitemia at 48 mg/kg, intraperitoneally after 3 days measured on day 4; design: scale not given: the % may be the effect or the level left; settings: route intraperitoneal
# Plasmodium berghei [15] = test: Antimalarial activity against Plasmodium berghei NK65 infected Swiss mice (Mus musculus) assessed as reduction in parasitemia treated intraperitoneally for 3 days measured on day 4; settings: NK65, ip
structure (smiles),measurement,setting,value
COc1ccc2c(c1)C(=O)C(c1ccc(Cl)cc1)=[N+]2[O-],IC50,Plasmodium falciparum [1],59 nM
same,CC50 at 48 h,[2],21500 nM
same,CC50 at 72 h,[3],469000 nM
same,IC50,Plasmodium falciparum [4],62 nM
same,Ratio IC50,Plasmodium falciparum [5],1
same,Ratio CC50/IC50,[6],7564
same,Ratio IC50,Plasmodium falciparum [7],3.4
same,IC50,Plasmodium falciparum [8],210 nM
same,Ratio CC50/IC50,[9],102
COc1ccc2c(c1)C(=O)C(c1ccc(OC(C)C)cc1)=[N+]2[O-],IC50,Plasmodium falciparum [1],81.3 nM
same,half-life,[10],6 min
same,CC50 at 48 h,[2],> 32100 nM
same,Activity,Plasmodium berghei [11],25.1%
same,CC50 at 72 h,[3],321000 nM
same,Activity,Plasmodium berghei [12],30.4%
same,IC50,Plasmodium falciparum [4],32 nM
same,Ratio IC50,Plasmodium falciparum [5],2.5
same,Ratio CC50/IC50,[6],10031
same,Ratio IC50,Plasmodium falciparum [7],0.5
same,IC50,Plasmodium falciparum [8],17 nM
same,Ratio CC50/IC50,[9],> 1890
COc1ccc2c(c1)C(=O)C(c1ccc(C)cc1)=[N+]2[O-],IC50,Plasmodium falciparum [1],20 nM
same,CC50 at 48 h,[2],> 37500 nM
same,CC50 at 72 h,[3],56000 nM
same,IC50,Plasmodium falciparum [4],27 nM
same,Ratio IC50,Plasmodium falciparum [5],0.7
same,Ratio CC50/IC50,[6],2074
same,Ratio IC50,Plasmodium falciparum [7],1.9
same,IC50,Plasmodium falciparum [8],52 nM
same,Ratio CC50/IC50,[9],>721
COc1ccc2c(c1)C(=O)C(c1ccc(Oc3ccccc3)cc1)=[N+]2[O-],IC50,Plasmodium falciparum [1],< 1.5 nM
same,CC50 at 48 h,[2],7700 nM
same,CC50 at 72 h,[3],5600 nM
same,IC50,Plasmodium falciparum [4],37 nM
same,Ratio IC50,Plasmodium falciparum [5],<0.04
same,Ratio CC50/IC50,[6],151
same,Ratio IC50,Plasmodium falciparum [7],5.2
same,IC50,Plasmodium falciparum [8],193 nM
same,Ratio CC50/IC50,[9],40
COc1ccc2c(c1)C(=O)C(c1ccc(Cl)c(C(F)(F)F)c1)=[N+]2[O-],IC50,Plasmodium falciparum [1],5 nM
same,CC50 at 48 h,[2],13500 nM
same,CC50 at 72 h,[3],< 1400 nM
same,IC50,Plasmodium falciparum [4],69 nM
same,Ratio IC50,Plasmodium falciparum [5],0.1
same,Ratio CC50/IC50,[6],<20
same,Ratio IC50,Plasmodium falciparum [7],0.7
same,IC50,Plasmodium falciparum [8],50 nM
same,Ratio CC50/IC50,[9],270
COc1ccc2c(c1)C(=O)C(c1ccc(C)c(C)c1)=[N+]2[O-],IC50,Plasmodium falciparum [1],178 nM
same,CC50 at 48 h,[2],26000 nM
same,CC50 at 72 h,[3],148000 nM
same,IC50,Plasmodium falciparum [4],142 nM
same,Ratio IC50,Plasmodium falciparum [5],1.2
same,Ratio CC50/IC50,[6],980
same,Ratio IC50,Plasmodium falciparum [7],0.3
same,IC50,Plasmodium falciparum [8],37 nM
same,Ratio CC50/IC50,[9],702.7
COc1ccc2c(c1)C(=O)C(c1cccc(Cl)c1)=[N+]2[O-],IC50,Plasmodium falciparum [1],96 nM
same,CC50 at 48 h,[2],5200 nM
same,CC50 at 72 h,[3],64000 nM
same,IC50,Plasmodium falciparum [4],139 nM
same,Ratio IC50,Plasmodium falciparum [5],0.7
same,Ratio CC50/IC50,[6],688
same,Ratio IC50,Plasmodium falciparum [7],0.2
same,IC50,Plasmodium falciparum [8],21 nM
same,Ratio CC50/IC50,[9],248
O=C1C(c2ccccc2)=[N+]([O-])c2ccccc21,IC50,[13],Not Active
same,CC50 at 48 h,[2],19500 nM
same,IC50,Plasmodium falciparum [8],889 nM
same,Ratio CC50/IC50,[9],22
O=C1C(c2ccc(Cl)c(Cl)c2)=[N+]([O-])c2ccccc21,IC50,Plasmodium falciparum [1],80 nM
same,CC50 at 48 h,[2],13700 nM
same,CC50 at 72 h,[3],570000 nM
same,IC50,Plasmodium falciparum [4],98 nM
same,Ratio IC50,Plasmodium falciparum [5],0.8
same,Ratio CC50/IC50,[6],5816
same,Ratio IC50,Plasmodium falciparum [7],1.6
same,IC50,Plasmodium falciparum [8],155 nM
same,Ratio CC50/IC50,[9],88
COc1ccc2c(c1)C(=O)C(c1ccc(N(C)C)cc1)=[N+]2[O-],half-life,[10],6 min
same,CC50 at 48 h,[2],43900 nM
same,Activity,Plasmodium berghei [11],20.9%
same,CC50 at 72 h,[3],338000 nM
same,Activity,Plasmodium berghei [12],15.3%
same,IC50,Plasmodium falciparum [4],1.7 nM
same,Ratio CC50/IC50,[6],198823
same,Ratio IC50,Plasmodium falciparum [7],2.9
same,IC50,Plasmodium falciparum [8],< 3 nM
same,Ratio CC50/IC50,[9],> 14600
COc1ccc2c(c1)C(=O)C(c1ccc(C(F)(F)F)cc1)=[N+]2[O-],IC50,Plasmodium falciparum [1],1.9 nM
same,CC50 at 48 h,[2],11700 nM
same,CC50 at 72 h,[3],110000 nM
same,IC50,Plasmodium falciparum [4],< 0.5 nM
same,Ratio IC50,Plasmodium falciparum [5],3.8
same,Ratio CC50/IC50,[6],>220
same,Ratio IC50,Plasmodium falciparum [7],86
same,IC50,Plasmodium falciparum [8],43 nM
same,Ratio CC50/IC50,[9],273
COc1ccc2cc(C3=[N+]([O-])c4ccccc4C3=O)ccc2c1,CC50 at 48 h,[2],15300 nM
same,CC50 at 72 h,[3],233000 nM
same,Ratio CC50/IC50,[6],2589
CCOc1ccc(C2=[N+]([O-])c3cc4c(cc3C2=O)OCO4)cc1,IC50,[13],Not Active
same,CC50 at 48 h,[2],51900 nM
same,IC50,Plasmodium falciparum [8],156 nM
same,Ratio CC50/IC50,[9],332
COc1ccc(C2=[N+]([O-])c3ccc(OC)cc3C2=O)cc1,IC50,Plasmodium falciparum [1],16 nM
same,CC50 at 48 h,[2],> 35300 nM
same,CC50 at 72 h,[3],874000 nM
same,IC50,Plasmodium falciparum [4],82 nM
same,Ratio IC50,Plasmodium falciparum [5],0.2
same,Ratio CC50/IC50,[6],10658
same,Ratio IC50,Plasmodium falciparum [7],0.5
same,IC50,Plasmodium falciparum [8],40 nM
same,Ratio CC50/IC50,[9],>882
O=C1C(c2ccc(Cl)cc2)=[N+]([O-])c2cc3c(cc21)OCO3,IC50,Plasmodium falciparum [1],88 nM
same,half-life,[10],< 1 min
same,Activity,Mus musculus,Non-toxic
same,CC50 at 48 h,[2],15900 nM
same,Activity,Plasmodium berghei [11],14.5%
same,CC50 at 72 h,[3],27000 nM
same,Activity,Plasmodium berghei [12],62.1%
same,IC50,Plasmodium falciparum [4],58 nM
same,Ratio IC50,Plasmodium falciparum [5],1.5
same,Activity,Plasmodium berghei [14],81%
same,Ratio CC50/IC50,[6],450
same,Ratio IC50,Plasmodium falciparum [7],1.3
same,ED50,Plasmodium berghei [15],16 mg/kg
same,IC50,Plasmodium falciparum [8],75 nM
same,Ratio CC50/IC50,[9],212
COc1ccc(C2=[N+]([O-])c3ccccc3C2=O)cc1,IC50,Plasmodium falciparum [1],124 nM
same,half-life,[10],16 min
same,CC50 at 48 h,[2],> 39500 nM
same,Activity,Plasmodium berghei [11],32.4%
same,CC50 at 72 h,[3],457000 nM
same,Activity,Plasmodium berghei [12],40.5%
same,IC50,Plasmodium falciparum [4],101 nM
same,Ratio IC50,Plasmodium falciparum [5],1.2
same,Ratio CC50/IC50,[6],4525
same,Ratio IC50,Plasmodium falciparum [7],1.9
same,IC50,Plasmodium falciparum [8],195 nM
same,Ratio CC50/IC50,[9],>202
C[C@H]1[C@H](OC(=O)CCC(=O)[O-])O[C@@H]2O[C@@]3(C)CC[C@H]4[C@H](C)CC[C@@H]1[C@@]24OO3.[Na+] [SODIUM ARESUNATE],IC50,Plasmodium falciparum [1],4 nM
same,CC50 at 48 h,[2],9800 nM
same,CC50 at 72 h,[3],36200 nM
same,IC50,Plasmodium falciparum [4],4 nM
same,Ratio IC50,Plasmodium falciparum [5],1
same,Ratio CC50/IC50,[6],9045
same,Ratio IC50,Plasmodium falciparum [7],1.5
same,IC50,Plasmodium falciparum [8],6 nM
same,Ratio CC50/IC50,[9],1633

# Reference: ChEMBL document CHEMBL1156797, “Synthesis and antiplasmodial activity of new indolone N-oxide derivatives” (J Med Chem, 2010)
